The nature of experiment [1]: inhibitors of TNFa-induced NFkB p65 translocation, primary screen, imaging, HUVEC, MLSMR starter and 10KST1 sets (AID 438).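 For inhibition: signal is the nuclear over cytoplasmic p65 intensity ratio per well.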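 Note: compound added about 3h40 before a 20 min TNFalpha stimulation.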 As to conditions: HUVEC TNFa-induced p65 nuclear translocation; cell count: measured here: nuclei count (cytotoxicity indicator), at 2.08 µM; inhibition: at 2 µM, stronger effect = higher value, 0% TNFa-plus-vehicle, 100% no-TNFa wells.
Experiment [2] is described as follows: inhibitors of mutant huntingtin aggregation, primary screen, imaging, exon1htt(103Q)mCFP cells, high-content imaging (AID 483;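 active = visual image review flags a hit and inhibition of aggregation exceeds 20%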;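 note: compound exposure lasted 3 days before fixation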;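 for nuclei count: percent of the per-plate median nuclei count of sample wells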). As to conditions: exon1htt(103Q)mCFP cell line, aggregate imaging, at 2 µM; inhibition of aggregation: stronger effect = higher value; nuclei count: measured here: cell count, toxicity.
Experiment [3] can be described thus: inhibitors of E-selectin induction by TNFa, primary screen, imaging, HUVEC, immunofluorescence, MLSMR starter and 10KST1 sets (AID 487;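 active = visually confirmed hit in the image check and inhibition above 20%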;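 for inhibition: signal is fraction of cell area covered by stained E-selectin grains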;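 for nuclei count: 100% = median nuclei count of all wells on the same plate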). As to conditions: HUVEC TNFalpha-induced E-selectin immunofluorescence imaging, at 2 µM; inhibition: stronger effect = higher value; nuclei count: measured here: cell number, toxicity.
Experiment [4] has as its target Voltage-gated potassium channel subunit beta-2 (Rattus norvegicus) (UniProt P62483). Nature of the experiment: KvBeta enzyme negative modulators, primary screen, biochemical, NADPH fluorescence (AID 622;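 active = fluorescence slope higher than the sample average by over 3 SD, cut at about -0.22 in these data, passing the limit was not always enough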;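 note: slope of raw intensity against log time taken from 70 to 1610 s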). Conditions: recombinant KvBeta, 4-cyanobenzaldehyde reduction, at 10 µM, stronger effect = higher value.
Experiment [5] has the same target. Nature of the experiment: KvBeta positive modulators, primary screen, biochemical, NADPH fluorescence (AID 623;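 active = NADPH fluorescence slope more negative than the mean of all samples by about 3 SD, 99.7% confidence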;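 note: fluorescence intensity change per second fitted from 20 to 320 s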). As to conditions: Recombinant KvBeta, NADPH fluorescence decrease slope, 10 min; at 10 µM; stronger effect = lower value.
Experiment [6] concerns the target Alpha-2C adrenergic receptor (Homo sapiens) (UniProt P18825). Kind of experiment: modulators of alpha2C/GIRK thallium flux, primary screen, cell-based, HEK293 alpha2C/GIRK1/2 (AID 624;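 active = fluorescence slope after compound addition differing from the mean of all screened samples at 99.7% confidence, in either direction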;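 note: slope of fluorescence ratio to pre-addition baseline per second over 15 to 24 s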). As to conditions: thallium flux BTC fluorescence, at 10 µM, actives lie on both sides.
Experiment [7] is described as follows: inhibitors of larval lipid processing in zebrafish, primary screen, whole organism, PED6 fluorescence, gall bladder and intestine (AID 686;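 active = a full or partial loss of lipid-probe fluorescence in the fish gall bladder, intestine or both, judged by eye; inactive = no fluorescence loss, or compound toxic to the fish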;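 note: larvae 5 to 7 days old with five fish per well; signal comes from phospholipase A2 cleavage of quenched PED6 carried via bile; overnight exposure to compound and PED6 before scoring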). Conditions: Zebrafish larvae PED6 lipid processing, fluorescence scoring; screened at 20 µM (by protocol). A digest of the protocol: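 Also added: quenched phospholipase substrate PED6, 100 nM final, ingested by larvae; System: zebrafish larvae, 5-7 d; Quantity: 5 larvae per well; Compound: 20 µM single dose; Schedule: overnight compound and PED6 incubation; Read-out: visual per-well fluorescence inhibition score; Measured by: By-eye fluorescence microscopy; Medium: E3.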

The nature of experiment [8]: inhibitors of Sendai virus-induced IRF3 signaling, primary screen, TLR/RLR signaling modifier project, cell-based, Sendai virus stimulus, luciferase, 10K MLSCN set (AID 602276;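 active = inhibition at or above 50% at 10 µM; inactive = inhibition below 50%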;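 note: firefly luciferase from ISG56 promoter only with Renilla not read in this screen; 0% = Sendai virus plus DMSO and 100% = medium plus DMSO without virus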). As to conditions: HEK293 RL24 IRF3 luciferase reporter, at 10 µM, stronger effect = higher value. (In general: Reporter assays use an easily measured gene product as a stand-in for the process of interest.)

A short description of experiment [9]: inhibitors of poly I:C-induced TLR3 signaling, primary screen, cell-based, poly I:C stimulus, luciferase, 10K MLSCN set (AID 602277;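 active = inhibition of the reporter signal at or above 50%; inactive = inhibition below 50%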). As to conditions: HEK293-TLR3 RL24 IRF3 luciferase reporter, at 10 µM, stronger effect = higher value.

Data on twelve compounds can be found in PubChem BioAssay.

Active and inactive are the calls of the source.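 Rule for the calls, unless noted: active = inhibition above 20% together with a positive visual image hit; inconclusive = visual image hit but inhibition not above 20%; inactive = no visual image hit.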

Voltage-gated potassium channel subunit beta-2 (Rattus norvegicus), sequence (P62483 whole entry, looked up): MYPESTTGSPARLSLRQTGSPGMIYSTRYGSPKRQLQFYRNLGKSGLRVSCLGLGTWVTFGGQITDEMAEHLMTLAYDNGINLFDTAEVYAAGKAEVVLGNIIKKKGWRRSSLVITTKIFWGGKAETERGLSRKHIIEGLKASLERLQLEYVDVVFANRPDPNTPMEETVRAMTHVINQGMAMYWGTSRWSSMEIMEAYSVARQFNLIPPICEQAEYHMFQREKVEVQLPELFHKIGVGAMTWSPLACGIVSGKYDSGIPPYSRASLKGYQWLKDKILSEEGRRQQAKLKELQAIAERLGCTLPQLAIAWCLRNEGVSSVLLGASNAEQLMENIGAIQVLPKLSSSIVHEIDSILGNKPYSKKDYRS
Alpha-2C adrenergic receptor (Homo sapiens), sequence (P18825 whole entry, looked up): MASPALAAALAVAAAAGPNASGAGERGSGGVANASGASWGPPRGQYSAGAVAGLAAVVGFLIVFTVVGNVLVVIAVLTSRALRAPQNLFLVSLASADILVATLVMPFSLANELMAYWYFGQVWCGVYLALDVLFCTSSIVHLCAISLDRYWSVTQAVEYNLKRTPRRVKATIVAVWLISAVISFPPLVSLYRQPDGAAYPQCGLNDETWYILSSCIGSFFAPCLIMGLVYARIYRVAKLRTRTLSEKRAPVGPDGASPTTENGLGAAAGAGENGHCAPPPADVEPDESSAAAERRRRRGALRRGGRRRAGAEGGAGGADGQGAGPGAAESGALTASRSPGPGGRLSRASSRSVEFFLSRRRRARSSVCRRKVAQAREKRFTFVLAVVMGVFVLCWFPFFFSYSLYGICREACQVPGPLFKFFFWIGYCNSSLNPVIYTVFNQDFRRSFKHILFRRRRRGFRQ

`CCc1n[nH]c2c1C(=O)CC(C)(C)C2`: the cell count in [1] came to 438. Moreover, the inhibition was -5.8% (inactive) in [1], 19.5% (inactive) in experiment [3], -8.61% (inactive) in experiment [8] and -7.25% (inactive) in experiment [9]. The inhibition of aggregation in experiment [2] was 4.8% (inactive). The values for the nuclei count in experiment [2] and in [3] were 97.7% and 110%, respectively. For the same compound, in experiment [4], the fluorescence slope is -0.382 (inactive). For the same compound, the NADPH fluorescence slope in [5] is -5e-05 (inactive). Besides, the slope in experiment [6] is 0.00556 (inactive). The compound was called inactive in experiment [7].

With `Cc1ccc(CS(=O)(=O)Cc2ccc(C(=O)NCc3ccccn3)o2)cc1`, the cell count in experiment [1] was 454. Besides, the inhibition was 6% (inactive) in [1], 8.5% (inactive) in experiment [3], 12% (inactive) in experiment [8] and 7.77% (inactive) in experiment [9]. In experiment [2], the inhibition of aggregation was -2.9% (inactive). Further, the values for the nuclei count in experiment [2] and in experiment [3] were 102% and 93.1%, respectively. For the same compound, the fluorescence slope in experiment [4] is -0.18 (inactive). Also, the NADPH fluorescence slope in experiment [5] was -2.3e-05 (inactive). For the same compound, the slope in experiment [6] was 0.00535 (inactive). The outcome in experiment [7] was inactive.

Turning to `Cc1cc(NC(=O)CS(=O)(=O)c2cn(Cc3ccccc3Cl)c3ccccc23)no1`, the cell count in [1] came to 767. Besides, the inhibition in experiment [1] is -27.1% (inactive); in experiment [3] it was 67.2% (active); in [8], 7.87% (inactive); in experiment [9] it was 2.26% (inactive). Also, the inhibition of aggregation in experiment [2] is 0.3% (inactive). Further, the nuclei count in experiment [2] stood at 98.5%; in [3], 83.3%. In addition, the fluorescence slope in experiment [4] is -0.323 (inactive). For the same compound, the NADPH fluorescence slope in experiment [5] is -2.3e-05 (inactive). The slope in experiment [6] was 0.00422 (inactive). Further, the result in [7] was inactive.

Take `CCCCCCn1c(CN2CCCC(C)C2)nc2c1c(=O)n(C)c(=O)n2C` (centres undefined): the cell count in experiment [1] was 302. For the same compound, the inhibition in [1] was -3.8% (inactive); in experiment [3] it was -46.9% (inactive); in experiment [8] it was 17.5% (inactive); in [9], 9.02% (inactive). Also, in experiment [2], the inhibition of aggregation was -10.6% (inactive). The results for the nuclei count in [2] and in [3] were 104% and 114%, respectively. Further, in experiment [4], the fluorescence slope is -0.396 (inactive). The NADPH fluorescence slope in [5] was -4.7e-05 (inactive). Further, the slope in experiment [6] is 0.00516 (inactive). The compound was classed as inactive in experiment [7].

As to `CNC(=O)OC(C)CNS(=O)(=O)c1ccc(C)cc1` (centres undefined), in experiment [1], the cell count was found to be 441. Also, the inhibition was 9.8% (inactive) in [1], -36.3% (inactive) in experiment [3], 19.5% (inactive) in [8] and 17.5% (inactive) in [9]. Moreover, in [2], the inhibition of aggregation was 5.2% (inactive). Moreover, the nuclei count in experiment [2] worked out at 103%; in [3] it was 118%. The fluorescence slope in [4] is -0.433 (inactive). Also, the NADPH fluorescence slope in [5] is -4.1e-05 (inactive). The slope in experiment [6] is 0.00412 (inactive). In experiment [7], the result was inactive.

On to `O=c1c2[nH]c3ccc(Cl)cc3c2ncn1Cc1ccccn1`, for which the cell count in experiment [1] turned out to be 302. Also, the inhibition in experiment [1] is -3.6% (inactive); in experiment [3], -31.6% (inactive); in [8], -2.53% (inactive); in experiment [9], 5.03% (inactive). Moreover, in [2], the inhibition of aggregation is -30.4% (inactive). Moreover, the nuclei count in experiment [2] was found to be 83.4%; in experiment [3], 107%. Besides, the fluorescence slope in [4] is -0.392 (inactive). Also, the NADPH fluorescence slope in experiment [5] was -4.3e-05 (inactive). Also, the slope in experiment [6] is 0.00522 (inactive). In addition, the result in experiment [7] was inactive.

Regarding `Cc1ccc(-c2nn[nH]n2)cc1`, the cell count in experiment [1] came out at 334. Further, the inhibition in experiment [1] is -7.1% (inactive); in [3], -4.4% (inactive); in experiment [8], 4.2% (inactive); in experiment [9], 10.7% (inactive). Besides, the inhibition of aggregation in [2] was -16.2% (inactive). Besides, the results for the nuclei count in [2] and in experiment [3] were 117% and 123%, respectively. Besides, in experiment [4], the fluorescence slope is -0.474 (inactive). Moreover, in [5], the NADPH fluorescence slope was -3.8e-05 (inactive). Further, the slope in experiment [6] was 0.00429 (inactive). Besides, the compound was called inactive in experiment [7].

Turning to `Cc1nnc(SCCCn2c(N3CCCCC3)nc3c2c(=O)[nH]c(=O)n3C)s1`, the cell count in experiment [1] was 382. Also, the inhibition in experiment [1] is -2.4% (inactive); in [3], -64.9% (inactive); in experiment [8], 8.32% (inactive); in experiment [9] it was 17.6% (inactive). The inhibition of aggregation in experiment [2] was -17.5% (inactive). For the same compound, the nuclei count in experiment [2] was 109%; in [3], 93.7%. Also, in experiment [4], the fluorescence slope is -0.458 (inactive). Moreover, the NADPH fluorescence slope in experiment [5] was -1.1e-05 (inactive). Besides, the slope in experiment [6] was 0.00412 (inactive). The compound was classed as inactive in [7].

On to `O=C(CSc1nnc(-c2ccccn2)n1Cc1ccccc1)N1CCCC1`, for which the cell count in experiment [1] worked out at 340. In addition, the inhibition in experiment [1] is 8.1% (inactive); in experiment [3] it was 19.6% (inactive); in [8], 3.06% (inactive); in [9], 2.57% (inactive). Moreover, the inhibition of aggregation in [2] was 7.9% (inactive). Also, the values for the nuclei count in experiment [2] and in experiment [3] were 112% and 97.4%, respectively. Further, in experiment [4], the fluorescence slope was -0.365 (inactive). The NADPH fluorescence slope in [5] is -6.5e-05 (inactive). In addition, the slope in experiment [6] is 0.00635 (inactive). The call in experiment [7] was inactive.

In the case of `COCCn1c(Sc2nc(C)cs2)nc2c1c(=O)[nH]c(=O)n2C`, the cell count in experiment [1] was 422. For the same compound, the inhibition in experiment [1] is 5% (inactive); in [3], -78.3% (inactive); in experiment [8] it was 17.1% (inactive); in experiment [9] it was 11.3% (inactive). Moreover, the inhibition of aggregation in experiment [2] was -38.9% (inactive). Also, the nuclei count in experiment [2] came out at 105%; in experiment [3], 78.1%. In experiment [4], the fluorescence slope is -0.475 (inactive). For the same compound, the NADPH fluorescence slope in experiment [5] is -1.5e-05 (inactive). In addition, the slope in experiment [6] is 0.00482 (inactive). In addition, in experiment [7], the outcome was inactive.

As for `COc1ccc(CCN2C(=O)CC(N3CCN(S(=O)(=O)c4ccccc4)CC3)C2=O)cc1` (centres undefined), in experiment [1], the cell count was 666. The inhibition is 11.3% (inactive) in experiment [1], 69.9% (active) in [3], 11.6% (inactive) in experiment [8] and 6.07% (inactive) in [9]. The inhibition of aggregation in [2] is 19.5% (inactive). Further, the nuclei count came to 106% in [2] and 110% in experiment [3]. Besides, the fluorescence slope in [4] is -0.483 (inactive). In addition, the NADPH fluorescence slope in experiment [5] is -8.5e-06 (inactive). Moreover, the slope in experiment [6] is 0.0045 (inactive). In addition, the call in [7] was inactive.

On to `COC(=O)c1ccc(CSc2nnnn2Cc2ccccc2)cc1`, for which, in experiment [1], the cell count worked out at 341. Also, the inhibition is 3% (inactive) in [1], -32.4% (inactive) in experiment [3], 9.31% (inactive) in [8] and 37.9% (inactive) in experiment [9]. In addition, the inhibition of aggregation in experiment [2] was -32.1% (inactive). In addition, the results for the nuclei count in experiment [2] and in experiment [3] were 108% and 104%, respectively. Moreover, the fluorescence slope in experiment [4] was -0.322 (inactive). The NADPH fluorescence slope in experiment [5] was 3.4e-06 (inactive). The slope in [6] is 0.00496 (inactive). For the same compound, the compound was classed as inactive in [7].

What is called inhibition is the drop in the measured response relative to a control, in per cent.
